ChEMBL document CHEMBL1129036, “Bisindolylmaleimides linked to DNA minor groove binding lexitropsins: synthesis, inhibitory activity against topoisomerase I, and biological evaluation” (J Med Chem, 1996)
In brackets after ≈: the same amount, converted by molar mass.

Experiments:
[1] = target: T1, DNA topoisomerase 1 (Homo sapiens) (UniProt P11387); conditions: Escherichia coli; at 25 µM
T1 sequence (whole entry): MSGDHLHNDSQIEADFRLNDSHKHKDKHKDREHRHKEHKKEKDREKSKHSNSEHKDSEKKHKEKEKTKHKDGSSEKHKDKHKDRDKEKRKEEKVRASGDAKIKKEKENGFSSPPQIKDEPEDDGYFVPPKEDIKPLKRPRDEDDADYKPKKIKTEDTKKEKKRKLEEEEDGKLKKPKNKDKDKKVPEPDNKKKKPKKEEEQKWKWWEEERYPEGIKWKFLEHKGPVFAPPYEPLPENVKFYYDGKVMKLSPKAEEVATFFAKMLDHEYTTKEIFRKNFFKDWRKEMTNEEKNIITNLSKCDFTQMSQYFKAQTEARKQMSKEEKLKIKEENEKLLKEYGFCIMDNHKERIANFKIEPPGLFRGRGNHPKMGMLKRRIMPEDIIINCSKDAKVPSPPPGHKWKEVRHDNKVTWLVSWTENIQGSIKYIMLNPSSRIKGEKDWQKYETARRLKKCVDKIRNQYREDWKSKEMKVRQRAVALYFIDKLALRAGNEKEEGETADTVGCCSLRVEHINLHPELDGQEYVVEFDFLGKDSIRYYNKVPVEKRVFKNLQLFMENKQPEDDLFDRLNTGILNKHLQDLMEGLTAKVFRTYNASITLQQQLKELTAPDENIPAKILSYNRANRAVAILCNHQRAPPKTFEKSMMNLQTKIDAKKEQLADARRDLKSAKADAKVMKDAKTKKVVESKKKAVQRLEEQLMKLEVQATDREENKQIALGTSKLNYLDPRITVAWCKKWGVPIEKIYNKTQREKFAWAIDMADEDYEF

[2] = target: T1, DNA topoisomerase 1 (Homo sapiens); test: Topoisomerase I DNA relaxation activity was evaluated by Fluorescence assay using Ethidium Bromide after heat denaturation of pBR322 DNA at concentration 100 uM; conditions: Escherichia coli
Outline: (§1)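 0.25 µg pBR322 DNA with ligand plus topoisomerase I (0.5 unit), 30 min at 37 °C. Then ethidium bromide buffer added (0.5 µg/mL EtBr, 20 mM K₃PO₄, 0.5 mM EDTA, pH 12). Fluorescence read at ex 525/em 600 nm before and after heat denaturation of DNA; percent change vs control.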

[3] = In vitro cytotoxicity against KB cancer cell line (ATCC CCL 17).; type: cell-based; conditions: human, KB cancer cells (ATCC CCL 17); read-out: TD50 (the source's name)
Outline: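 KB cells grown in Eagle's MEM with 10% calf serum, 37 °C, humidified 5% CO₂. Seeded at 3 × 10³ cells/mL, cultured 24 h, then compound added in triplicate at several concentrations for 3 days. TD50 is the concentration giving 50% reduction in cell count; average of ≥3 determinations.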

[4] = target: T1, DNA topoisomerase 1 (Homo sapiens); test: Topoisomerase I DNA relaxation activity was evaluated by Fluorescence assay using Ethidium Bromide before heat denaturation of pBR322 DNA at concentration 50 uM; conditions: Escherichia coli
Outline: as §1

[5] = target: T1, DNA topoisomerase 1 (Homo sapiens); conditions: Escherichia coli; at 25 µM; remark: listed apart in the source
[6] = target: T1, DNA topoisomerase 1 (Homo sapiens); test: Topoisomerase I DNA relaxation activity was evaluated by Fluorescence assay using Ethidium Bromide after heat denaturation of pBR322 DNA at concentration 50 uM; conditions: Escherichia coli
Outline: as §1

[7] = target: T1, DNA topoisomerase 1 (Homo sapiens); test: Topoisomerase I DNA relaxation activity was evaluated by Fluorescence assay using Ethidium Bromide before heat denaturation of pBR322 DNA at concentration 100 uM; conditions: Escherichia coli
Outline: as §1

[8] = target: T1, DNA topoisomerase 1 (Homo sapiens); test: Topoisomerase I […] was evaluated by Fluorescence assay using Ethidium Bromide before heat denaturation of pBR322 DNA at concentration 50 uM; conditions: Escherichia coli
Outline: (§2)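 0.25 µg pBR322 DNA incubated with ligand alone, no enzyme, 30 min at 37 °C. Ethidium bromide buffer added (0.5 µg/mL EtBr, 20 mM K₃PO₄, 0.5 mM EDTA, pH 12). Fluorescence measured at ex 525/em 600 nm before and after heat denaturation of DNA; percent change vs control.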

[9] = target: T1, DNA topoisomerase 1 (Homo sapiens); test: Topoisomerase I DNA relaxation activity was evaluated by Agarose Gel Electrophoresis test at concentration 50 uM; conditions: Escherichia coli
Outline: (§3)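 Relaxation of 0.25 µg supercoiled pBR322 DNA by 0.5 unit topoisomerase I, 30 min at 37 °C with ligand (25–250 µM), final volume 10 µL. SDS-containing loading buffer added, further 30 min at 37 °C. Agarose gel run overnight, stained with ethidium bromide (0.5 µg/mL), photographed. Percent supercoiled DNA remaining by laser densitometry, scored in bands (<10% to 75–100%).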

[10] = target: T1, DNA topoisomerase 1 (Homo sapiens); test: Topoisomerase I DNA relaxation activity was evaluated by Fluorescence assay using Ethidium Bromide before heat denaturation of pBR322 DNA at concentration 250 uM; conditions: Escherichia coli
Outline: as §1

[11] = target: T1, DNA topoisomerase 1 (Homo sapiens); test: Topoisomerase I […] was evaluated by Fluorescence assay using Ethidium Bromide before heat denaturation of pBR322 DNA at concentration 250 uM; conditions: Escherichia coli
Outline: as §2

[12] = target: T1, DNA topoisomerase 1 (Homo sapiens); test: Topoisomerase I DNA relaxation activity was evaluated by Agarose Gel Electrophoresis test at concentration 25 uM; conditions: Escherichia coli; at 25 µM
Outline: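 0.25 µg supercoiled pBR322 DNA and 0.5 unit topoisomerase I incubated with ligand for 30 min at 37 °C (10 µL final). Equal volume loading buffer with SDS added, a further 30 min at 37 °C, agarose gel run overnight, ethidium bromide stained. Supercoiled DNA remaining quantified by laser densitometry of the photographed gel. Scored as % inhibition bands (<10% to 75-100%).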

[13] = target: T1, DNA topoisomerase 1 (Homo sapiens); test: Topoisomerase I […] was evaluated by Fluorescence assay using Ethidium Bromide before heat denaturation of pBR322 DNA at concentration 25 uM; conditions: Escherichia coli; at 25 µM
Outline: (§4)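 0.25 µg pBR322 DNA incubated with ligand for 30 min at 37 °C without topoisomerase I (DNA and compound only). Ethidium bromide buffer then added (0.5 µg/mL ethidium bromide, 20 mM K₃PO₄, 0.5 mM EDTA, pH 12). Fluorescence read at excitation 525 nm and emission 600 nm, before and after heat denaturation of the DNA. Reported as percent change from control.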

[14] = target: T1, DNA topoisomerase 1 (Homo sapiens); test: Topoisomerase I DNA relaxation activity was evaluated by Agarose Gel Electrophoresis test at concentration 250 uM; conditions: Escherichia coli
Outline: as §3

[15] = target: T1, DNA topoisomerase 1 (Homo sapiens); test: Topoisomerase I […] was evaluated by Fluorescence assay using Ethidium Bromide after heat denaturation of pBR322 DNA at concentration 25 uM; conditions: Escherichia coli; at 25 µM
Outline: as §4

[16] = target: T1, DNA topoisomerase 1 (Homo sapiens); test: Topoisomerase I […] was evaluated by Fluorescence assay using Ethidium Bromide after heat denaturation of pBR322 DNA at concentration 250 uM; conditions: Escherichia coli
Outline: as §2

[17] = target: T1, DNA topoisomerase 1 (Homo sapiens); test: Topoisomerase I DNA relaxation activity was evaluated by Fluorescence assay using Ethidium Bromide after heat denaturation of pBR322 DNA at concentration 250 uM; conditions: Escherichia coli
Outline: as §1

[18] = target: T1, DNA topoisomerase 1 (Homo sapiens); test: Topoisomerase I […] was evaluated by Fluorescence assay using Ethidium Bromide before heat denaturation of pBR322 DNA at concentration 100 uM; conditions: Escherichia coli
Outline: as §2

[19] = target: T1, DNA topoisomerase 1 (Homo sapiens); test: Topoisomerase I […] was evaluated by Fluorescence assay using Ethidium Bromide after heat denaturation of pBR322 DNA at concentration 50 uM; conditions: Escherichia coli
Outline: as §2

[20] = target: T1, DNA topoisomerase 1 (Homo sapiens); test: Topoisomerase I […] was evaluated by Fluorescence assay using Ethidium Bromide after heat denaturation of pBR322 DNA at concentration 100 uM; conditions: Escherichia coli
Outline: as §2

[21] = target: T1, DNA topoisomerase 1 (Homo sapiens); test: Topoisomerase I DNA relaxation activity was evaluated by Agarose Gel Electrophoresis test at concentration 100 uM; conditions: Escherichia coli
Outline: as §3

[22] = target: T1, DNA topoisomerase 1 (Homo sapiens); test: Topoisomerase I DNA relaxation activity was evaluated by Fluorescence assay using Ethidium Bromide after heat denaturation of pBR322 DNA at concentration 25 uM; conditions: Escherichia coli; at 25 µM
Outline: as §4, with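 “ligand and topoisomerase I (0.5 unit)” for “ligand”, “°C.” for “°C without topoisomerase I (DNA and compound only).”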

[23] = target: T1, DNA topoisomerase 1 (Homo sapiens); test: Topoisomerase I DNA relaxation activity was evaluated by Fluorescence assay using Ethidium Bromide before heat denaturation of pBR322 DNA at concentration 25 uM; conditions: Escherichia coli; at 25 µM
Outline: as §4, with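 “ligand and topoisomerase I (0.5 unit)” for “ligand”, “°C.” for “°C without topoisomerase I (DNA and compound only).”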

Compound | Change [2] [%] | CC50 [3] [µg/mL] | Change [4] [%] | Change [6] [%] | Change [7] [%] | Change [8] [%] | inhibition [9] [%] | Change [10] [%] | Change [11] [%] | inhibition [12] [%] | Change [13] [%] | inhibition [14] [%] | Change [15] [%] | Change [16] [%] | Change [17] [%] | Change [18] [%] | Change [19] [%] | Change [20] [%] | inhibition [21] [%] | Change [22] [%] | further results
CC[C@@]1(O)C(=O)OCc2c1cc1n(c2=O)Cc2cc3ccccc3nc2-1 [CAMPTOTHECIN] | 3 | 0.01 (≈ 0.0287 µM) | 12 | 7 | 3 | – | – | – | – | – | – | – | – | – | – | – | – | – | – | – | Change [1]: 7%; Change [5]: 6%
COC(=O)c1cc(NC(=O)Cn2cc(C3=C(c4c[nH]c5ccccc45)C(=O)NC3=O)c3ccccc32)cn1C | 12 | 53.2 (≈ 102 µM) | 1 | 18 | 3 | 3 | 0 | 1 | 2 | 0 | 2 | 0 | 15 | 17 | 9 | 6 | 12 | 14 | 0 | – | Change [1]: 18%; Change [5]: 1%
CN(C)CCCNC(=O)c1cc(NC(=O)c2cc(NC(=O)Cn3cc(C4=C(c5c[nH]c6ccccc56)C(=O)NC4=O)c4ccccc43)cn2C)cn1C | 15 | 92.3 (≈ 129 µM) | 10 | 4 | 18 | 14 | 25 | 14 | 32 | < 10 | 2 | 75 | 5 | 14 | 9 | 21 | 3 | 12 | 50 | 3 | Change [23]: 7%
COC(=O)c1cc(NC(=O)c2cc(NC(=O)c3cc(NC(=O)Cn4cc(C5=C(c6c[nH]c7ccccc67)C(=O)NC5=O)c5ccccc54)cn3C)cn2C)cn1C | 0 | 77.3 (≈ 101 µM) | 9 | 9 | 15 | 25 | 0 | 36 | 52 | 0 | 11 | 0 | 14 | 20 | 3 | 33 | 17 | 17 | 0 | 6 | Change [23]: 1%
CN(C)CCCNC(=O)c1cc(NC(=O)c2cc(NC(=O)c3cc(NC(=O)Cn4cc(C5=C(c6c[nH]c7ccccc67)C(=O)NC5=O)c5ccccc54)cn3C)cn2C)cn1C | 15 | > 100 | 15 | 7 | 20 | 26 | 50 | 14 | 28 | 25 | 28 | 100 | 6 | 4 | 13 | 24 | 15 | 13 | 75 | 3 | Change [23]: 11%
CN(C)CCCNC(=O)c1cc(NC(=O)Cn2cc(C3=C(c4c[nH]c5ccccc45)C(=O)NC3=O)c3ccccc32)cn1C | 0 | 84 (≈ 142 µM) | 5 | 0 | 6 | 1 | 0 | 10 | 18 | 0 | 1 | 25 | 12 | 2 | 3 | 6 | 7 | 3 | < 10 | – | Change [1]: 6%; Change [5]: 3%
COC(=O)c1cc(NC(=O)c2cc(NC(=O)Cn3cc(C4=C(c5c[nH]c6ccccc56)C(=O)NC4=O)c4ccccc43)cn2C)cn1C | 12 | 58 (≈ 90.1 µM) | 2 | 7 | 1 | 3 | 0 | 24 | 33 | 0 | 5 | 0 | 4 | 10 | 3 | 2 | 15 | 15 | 0 | 13 | Change [23]: 3%
